Experimental data: article PMC3806199 (Nature communications, 2013)
One block for each compound: values may come before it. Bridge positions count the residues as written; N and C are the ends. Ends that are not written are not given here.

Key:
interscapular BAT = assay: FDG PET/CT imaging of BAT metabolic activity; type: in vivo, mouse; settings: versus cold-acclimated mice
BAT = assay: NIR fluorescence imaging; type: in vivo, mouse; settings: 100 nmol iv, 1 hr, IRDye800 conjugate
How it was run: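 Subjects were 6-week-old C57BL/6 males, n=3 per group, with experiments done twice. Mice were pre-housed at 6 °C or RT, with propranolol where indicated. IRDye800-conjugated test peptide or a control WAT-homing peptide was given i.v. and circulated 1 h. Interscapular BAT and i.p. WAT were resected and imaged by NIR fluorescence with 785 nm laser excitation. Data are mean ± s.e.m.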

reduction in FDG uptake by BAT as a result of warm-acclimation (interscapular BAT): 1.7 fold
Compound: OC[C@H]1O[C@@H](O)[C@H]([18F])[C@@H](O)[C@@H]1O [FDG, fluorine-18 deoxyglucose]

Compound: CC(C)NCC(O)COc1cccc2ccccc12 (stereo not drawn) [propranolol]
reduction in FDG uptake by BAT, warm-acclimation combined with propranolol treatment (interscapular BAT; propranolol ip 5 mg/kg): 4.1 fold

Compound: CKGGRAKDC (disulfide 1-9 (inferred))
accumulation in WAT and BAT (resected tissues) (BAT): accumulation in WAT, but not in BAT
